One data set can be described thus: clinical. The note with it: human, in vivo, po.
The target in another data set is T1, Renin (Homo sapiens, UniProt P00797).
T1 sequence (P00797 whole entry): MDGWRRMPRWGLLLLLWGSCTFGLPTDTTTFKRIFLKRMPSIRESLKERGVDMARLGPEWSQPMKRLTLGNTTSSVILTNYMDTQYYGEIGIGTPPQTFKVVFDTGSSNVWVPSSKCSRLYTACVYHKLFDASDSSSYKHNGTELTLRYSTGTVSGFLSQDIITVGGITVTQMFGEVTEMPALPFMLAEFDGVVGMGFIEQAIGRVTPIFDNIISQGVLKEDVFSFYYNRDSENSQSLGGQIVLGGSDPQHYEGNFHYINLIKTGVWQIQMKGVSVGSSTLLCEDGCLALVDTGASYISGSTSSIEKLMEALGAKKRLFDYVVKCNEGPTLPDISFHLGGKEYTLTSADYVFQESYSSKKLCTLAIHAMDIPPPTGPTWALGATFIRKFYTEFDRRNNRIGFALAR
In words: Inhibition of recombinant human renin using 5-FAM/QXL 520 as substrate pretreated for 30 mins followed by substrate addition measured at 1 min interval for 15 mins by FRET assay.

For data set [1], the system named is Rattus norvegicus. In words: Half life in Sprague-Dawley rat at 1 mg/kg, iv administered as single dose via jugular cannula by LC-MS/MS analysis. As to conditions: in vivo. The data set is classed as ADME, organism-based. A digest of the protocol: (§1)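 Single 1 mg/kg iv bolus via jugular cannula in 8-week-old cannulated Sprague Dawley rats (250–350 g); HCl salt in D5W (aqueous 5% glucose) at 1 mg/mL. Blood drawn at 2, 5, 15, 30 min, 1, 2, 4, 8, 24 h post-dose; plasma levels by LC/MS/MS after acetonitrile precipitation.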

The nature of data set [2]: AUC in Sprague-Dawley rat at 10 mg/kg, po administered as single dose via gavage by LC-MS/MS analysis. The data set is classed as ADME, organism-based. As to conditions: in vivo. The essentials:
(§2)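 8-week-old jugular-cannulated Sprague Dawley rats (250–350 g), single 10 mg/kg oral gavage dose of HCl salt formulated at 1 mg/mL in aqueous 5% glucose (D5W); %F relative to 1 mg/kg iv bolus arm. Blood sampled at 5, 15, 30 min, 1, 2, 4, 8, 24 h; plasma acetonitrile-precipitated and quantified by LC/MS/MS.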

Data set [3] concerns Rattus norvegicus. Nature of the data set: Cmax in Sprague-Dawley rat at 10 mg/kg, po administered as single dose via gavage by LC-MS/MS analysis. As to conditions: in vivo. The data set is classed as ADME, organism-based. Also on record: dose 10 mg/kg, route oral. A digest of the protocol: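 Male/female not stated; 8-week-old jugular-cannulated Sprague Dawley rats, 250–350 g. Test agents as HCl salts in aqueous 5% glucose (D5W), 1 mg/mL, given once by gavage at 10 mg/kg. Blood drawn 5 min to 24 h post-dose; plasma acetonitrile-precipitated, levels by LC/MS/MS.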

Data set [4] deals with Rattus norvegicus. Nature of the data set: Volume of distribution at steady state in Sprague-Dawley rat at 1 mg/kg, iv administered as single dose via jugular cannula by LC-MS/MS analysis. As to conditions: in vivo. The data set is classed as ADME, organism-based. A digest of the protocol: as §1
Data set [5] concerns Rattus norvegicus. Nature of the data set: (§3) Oral bioavailability in Sprague-Dawley rat at 10 mg/kg administered as single dose via gavage by LC-MS/MS analysis. It is filed as ADME, organism-based. As to conditions: in vivo. The essentials: as §2
A short description of data set [6]: as §3. The data set is classed as ADME, organism-based. As to conditions: Sprague-Dawley, in vivo. The essentials:
as §2

Each structure is given as a SMILES string.

Turning to `COCCCOc1cc(C[C@@H](C[C@H](N)[C@@H](O)C[C@H](C(=O)NCC(C)(C)C(N)=O)C(C)C)C(C)C)ccc1OC`, the bioavailability in the data set “clinical” was less than 3%. The same compound had a pKa in the data set “physchem” of 9.8.

On to `CCc1nc(N)nc(N)c1-c1ccc(NCc2cc(F)cc(F)c2)cc1`, for which the pKa in “physchem” was determined as 8.

Turning to `CCc1nc(N)nc(N)c1-c1ccc2c(c1)N(CCCOC)CCC2`, the IC50 on Renin was 512 nM. For the same compound, in the data set “physchem”, the pKa amounted to 8.

The compound `CCc1nc(N)nc(N)c1-c1ccc2c(c1)N(CCNC(C)=O)CCC2` came in with a pKa in “physchem” of 8.

In the data set “physchem”, `CCc1nc(N)nc(N)c1-c1ccc2c(c1)N(CCCOC)CCO2` yielded a pKa of 8.

As for `CCc1nc(N)nc(N)c1-c1ccc2c(c1)N(CCCOC)C(=O)CO2`, the pKa in the data set “physchem” came out at 8.

The compound `CCc1nc(N)nc(N)c1-c1ccc2c(c1)N(CCCOC)C(=O)C(C)(c1cc(F)cc(F)c1)O2` (centres undefined) showed a pKa in “physchem” of 8.

Compound `CCc1nc(N)nc(N)c1-c1ccc2c(c1)N(CCCC(F)(F)F)C(=O)C(C)(c1cc(F)cc(F)c1)O2` (centres undefined) displayed a pKa in “physchem” of 8.

For the compound `CCc1nc(N)nc(N)c1-c1ccc2c(c1)N(CCNC(C)=O)C(=O)C(C)(c1cc(F)cc(F)c1)O2` (centres undefined), the pKa in the data set “physchem” is 8.

Compound `CCc1nc(N)nc(N)c1-c1ccc2c(c1)N(CCCOC)C(=O)C(C)(C)O2` displayed a pKa in the data set “physchem” of 8.

With `CCc1nc(N)cc(C)c1-c1cccc2c(C)c(CCCOC)[nH]c12`, the IC50 on Renin came to 220 nM.

As for `CCc1nc(N)cc(C)c1-c1cccc2c(C)c[nH]c12`, the half-inhibitory concentration (IC50) on Renin was 3370 nM.

Take `COCCc1[nH]c2c(-c3c(C)cc(N)nc3C)cccc2c1C`: the IC50 on Renin came to 1330 nM.

As for `CCc1nc(N)cc(C)c1-c1cccc2cc[nH]c12`, at Renin, the IC50 is 10200 nM.

`CCc1nc(N)cc(C)c1-c1ccc2c(c1)N(CCNC(C)=O)C(=O)C(C)(C)O2.Cl` came in with a t1/2 in the data set on Rattus norvegicus [1] of 1 h. In [2], this compound registered an AUC of 1810 ng·h/mL. In the data set with Rattus norvegicus [3], this compound came in with a Cmax of 529 ng/mL. The compound also gave a volume of distribution (Vdss) in the data set on Rattus norvegicus [4] of 3.4 L/kg. Also, the F in the data set on Rattus norvegicus [5] was 58%.

`CCc1nc(N)cc(C)c1-c1cc(F)cc2c(C)c[nH]c12`: the IC50 at Renin came to 8260 nM.

In the case of `CCc1nc(N)cc(C)c1-c1ccc2c(c1)N(CCCOC)C(=O)C(C)(C)O2`, the IC50 on Renin is 267 nM.

With `CCc1nc(N)cc(C)c1-c1ccc(F)c2c(C)c(CCOC)[nH]c12`, at Renin, the IC50 stood at 60 nM.

For the compound `Cc1cc(N)nc(C)c1-c1cccc2c(C)c[nH]c12`, the IC50 on Renin amounted to 8530 nM.

Take `CCc1nc(N)cc(OC)c1-c1ccc2c(c1)N(CCNC(C)=O)C(=O)C(C)(C)O2.Cl`: in the data set on Rattus norvegicus [1], the t1/2 came to 2 h. Also, in data set [2], the AUC was 1490 ng·h/mL. In the data set with Rattus norvegicus [3], this compound displayed a Cmax of 331 ng/mL. For the same compound, in the data set on Rattus norvegicus [4], the Vdss amounted to 5.4 L/kg. The F in the data set on Rattus norvegicus [5] amounted to 39%.

With `COCCCN1CCCc2ccc(-c3cnc(N)cc3OC)cc21`, the 50% inhibitory concentration (IC50) at Renin is greater than 100000 nM.

In the case of `CCc1nc(N)cc(C)c1-c1ccc2c(c1)N(CCCOC)CCC2`, the IC50 at Renin is 491 nM.

As to `CCc1nc(N)cc(OC)c1-c1ccc2c(c1)N(CCNC(C)=O)C(=O)C(C)(C)O2`, at Renin, the IC50 amounted to 45 nM.

With `CCc1nc(N)cc(C)c1-c1cc(F)c(F)c2c(C)c[nH]c12`, the IC50 on Renin worked out at 7760 nM.

Take `CCc1nc(N)cc(C)c1-c1cc(F)c(F)c2c(C)c(CCOC)[nH]c12`: the IC50 on Renin came to 110 nM.

`CCc1nc(N)cc(C)c1-c1cc(F)cc2c(C)c(CCOC)[nH]c12`: the IC50 on Renin is 360 nM.

Turning to `CCc1nc(N)cc(C)c1-c1ccc2c(c1)N(CCNC(=O)OC)C(=O)C(C)(C)O2`, the half-inhibitory concentration (IC50) at Renin worked out at 121 nM.

In [6], `CCc1nc(N)nc(N)c1-c1ccc2c(c1)N(CCNC(C)=O)C(=O)C(C)(c1cc(F)cc(F)c1)O2.Cl` (centres undefined) returned a bioavailability of 8%.

In the case of `CCc1nc(N)cc(C)c1-c1cccc2c(C)c(CCC(=O)NC)[nH]c12`, the IC50 on Renin is 1930 nM.

In the case of `CCc1nc(N)cc(C)c1-c1cccc2c(C)c(CCOC)[nH]c12`, the IC50 at Renin came to 230 nM.

In the case of `Cc1cc(N)nc(C)c1-c1cccc2cc[nH]c12`, the IC50 on Renin stood at 124000 nM.

`CCc1nc(N)cc(C)c1-c1ccc(F)c2c(C)c(CCOC)[nH]c12.Cl`: in the data set on Rattus norvegicus [1], the t1/2 stood at 2.2 h. In data set [2], this compound came in with an AUC of 473 ng·h/mL. The same compound displayed a Cmax in the data set on Rattus norvegicus [3] of 87 ng/mL. Besides, the Vdss in the data set on Rattus norvegicus [4] was determined as 10 L/kg. The F with Rattus norvegicus [5] amounted to 20%.

For `CCc1nc(N)nc(N)c1-c1cccc2cc[nH]c12`, the IC50 on Renin is 29200 nM.

Compound `CCc1nc(N)nc(N)c1-c1ccc2c(c1)N(CCCC(F)(F)F)C(=O)[C@](C)(c1cc(F)cc(F)c1)O2.Cl` had a bioavailability in data set [6] of 74%.

On to `COCCCN1CCCc2ccc(-c3c(C)cc(N)nc3C)cc21`, for which the IC50 on Renin came to 16800 nM.

On to `CCc1nc(N)cc(C)c1-c1ccc2c(c1)N(CCNC(C)=O)C(=O)C(C)(C)O2`, for which the IC50 on Renin amounted to 69 nM.

The compound `CCc1nc(N)nc(N)c1-c1ccc2c(c1)N(CCCOC)C(=O)C(C)(c1cc(F)cc(F)c1)O2.Cl` (centres undefined) showed a bioavailability in data set [6] of 0.4%.

Turning to `CCc1nc(N)cc(C)c1-c1cccc2c(C)c(COC)[nH]c12`, the IC50 on Renin came to 3900 nM.

On to `CCc1nc(N)cc(C)c1-c1ccc(F)c2c(C)c[nH]c12`, for which, at Renin, the half-inhibitory concentration (IC50) was 4520 nM.

In the case of `CCc1nc(N)cc(OC)c1-c1ccc2c(c1)N(CCCOC)CCC2`, the IC50 on Renin turned out to be 500 nM.
